# Source: PubChem BioAssay
# This is a sample that favours compounds with a hit; in the whole collection about 0.7% have one here.
# Glyco luc inh = increase of ERlucT glycosylation luciferase signal, primary screen, N-linked glycosylation inhibitor project, D54 ERlucT cells, luminescence, set 2 | D54 ERlucT glycosylation luciferase reporter, 24 h; percent of 100 nM tunicamycin response | reporter increase, % at 12.5 µM | 360,000 compounds, 0.23% hits;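 active = mean luciferase reporter signal, scaled so untreated is 0 and the glycosylation-blocking control 100, at or above a set limit in every replicate; inconclusive = mean reaches the limit but not every replicate does; inactive = mean below the limit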;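 also: luciferase carries N-glycosylation sites so blocking glycosylation raises the light; 0% = median of neutral control wells and 100% = median of 100 nM tunicamycin wells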
# RAD52 anneal inh = RAD52 DNA annealing inhibitors, primary screen, biochemical, FRET, single point, set 2. DNA repair protein RAD52 homolog (Homo sapiens), P43351. recombinant RAD52 DNA annealing, FRET fluorescence. inhibition, % at 18.7 µM. 360,000 compounds, 0.46% hits;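 active = every replicate showing at least 50% inhibition; inconclusive = mean inhibition at least 50% but not in every replicate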
# CaV13 FRET inh = Primary screen for inhibitors of IQ motif and Ca2+-dependent inactivation inhibitor domain binding in CACNA1D, Förster resonance energy transfer in living cells, …; 340,000 compounds, 0.098% hits; HEK cells, CFP/YFP FRET ICDI-IQ, plate reader, 10 min; percent FRET-ratio fall versus neutral wells; inhibition, % at 12.3 µM;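 active = mean replicate inhibition of at least 30% and at least 1% of replicates passing that level; inconclusive = only one of the two criteria is met; inactive = neither criterion is met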;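 also: 0% = median of the neutral control wells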
# RAD54 inh = inhibitors of human RAD54 branch migration, primary screen, biochemical, fluorescence, single point; DNA repair and recombination protein RAD54-like (Homo sapiens), Q92698; RAD54 Holliday junction branch migration, FAM/BHQ fluorescence; inhibition, % at 10.4 µM; 360,000 compounds, 0.14% hits;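 active = mean normalized replicate activity at least 40 and at least half of replicates scoring 40 or more; inconclusive = only one of the two criteria met; inactive = mean below 40 and under half of replicates reaching 40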;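 also: 0% = median of neutral control wells and 100% = median of positive control wells; inhibitors cause a drop in the FAM fluorescence signal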
# Target sequence (Q92698 whole entry, looked up): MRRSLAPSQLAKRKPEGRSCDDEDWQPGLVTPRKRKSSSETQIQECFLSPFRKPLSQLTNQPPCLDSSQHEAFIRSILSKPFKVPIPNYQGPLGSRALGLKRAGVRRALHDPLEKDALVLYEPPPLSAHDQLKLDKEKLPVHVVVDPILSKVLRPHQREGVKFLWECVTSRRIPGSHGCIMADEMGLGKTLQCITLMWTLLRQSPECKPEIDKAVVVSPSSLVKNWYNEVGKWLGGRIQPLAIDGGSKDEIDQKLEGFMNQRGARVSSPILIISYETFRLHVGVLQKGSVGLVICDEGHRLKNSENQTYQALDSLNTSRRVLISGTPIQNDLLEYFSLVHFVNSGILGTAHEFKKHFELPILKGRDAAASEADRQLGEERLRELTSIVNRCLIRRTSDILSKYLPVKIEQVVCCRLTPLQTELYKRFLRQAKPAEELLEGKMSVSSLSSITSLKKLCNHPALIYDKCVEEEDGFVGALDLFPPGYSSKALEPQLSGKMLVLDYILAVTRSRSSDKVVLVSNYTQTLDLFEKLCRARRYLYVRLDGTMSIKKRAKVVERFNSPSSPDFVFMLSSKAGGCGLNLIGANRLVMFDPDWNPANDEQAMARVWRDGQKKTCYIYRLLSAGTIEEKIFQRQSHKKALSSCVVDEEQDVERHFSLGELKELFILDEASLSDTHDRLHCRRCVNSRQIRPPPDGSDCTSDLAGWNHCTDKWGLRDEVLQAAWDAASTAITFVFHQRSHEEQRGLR
# FN deposit inh = inhibitors of fibronectin matrix deposition, primary screen, AH1F cells, Alexa488-fibronectin fluorescence, plate reader. AH1F fibroblasts, overnight. inhibition, % at 12.6 µM. 350,000 compounds, 0.086% hits;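 active = mean inhibition across replicates of 30% or more, regardless of how many single replicates reach that level; inconclusive = mean under 30% yet at least half of replicates reach 30%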;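 also: positive control wells lacked labelled fibronectin entirely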
#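 Assay system: AH1F fibroblasts assembling fluorescent fibronectin matrix; Amount: 10000 AH1F cells per well; Buffer or medium: DMEM, 2% serum; Probe or stimulus: Alexa488-fibronectin, 24 nM final in well; Doses: single compound dose, delivered by pin transfer; Incubation: 1 h adhesion, overnight exposure; Measured by: fluorescence 485/525 nm; Read-out: fibronectin deposition inhibition.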
# Numbers without * were called inactive; u = inconclusive; x = no result given; + = active, no number.
SMILES,Glyco luc inh,RAD52 anneal inh,CaV13 FRET inh,RAD54 inh,FN deposit inh
C[C@H](CO)N1C[C@H](C)[C@@H](CN(C)Cc2ccc(-c3ccccc3)cc2)OCc2ccccc2-c2c(n(C)c3ccccc23)C1=O,x,80*,x,x,16
C[C@@H]1CCCCO[C@@H](CN(C)Cc2ccc(C(=O)O)cc2)[C@H](C)CN([C@@H](C)CO)C(=O)c2cc(NC(=O)c3ccncc3)ccc2O1,x,104*,x,-1,x
C[C@@H]1CN([C@H](C)CO)C(=O)c2cccc(NC(=O)c3ccc(-c4nccs4)cc3)c2O[C@@H]1CN(C)S(=O)(=O)c1cn(C)cn1,x,16,x,-1,-1
CC(C)CCN(CCC(C)C)CC(O)Cn1c2ccccc2c(=O)c2ccccc21 (stereo not drawn),-9,-8,+,12,8
NCCCS(=O)(=O)O,1,-4,-5,-8,1
CCC(=O)N1CCN(c2ccc(NC(=O)c3ccc([N+](=O)[O-])o3)cc2Cl)CC1,1,-3,7,x,60*
O=C(Nc1ccc(NC(=O)c2ccc(Cl)cc2Cl)cc1)c1ccc2c(c1)OCO2,-2,2,-2,-1,-2
CO[C@H]1CN(C)C(=O)c2ccc(NC(=O)Nc3cccc(Cl)c3)cc2OC[C@@H](C)NC[C@@H]1C,x,24,x,8,2
c1ccn(CCc2ccncc2)c1,1,-19,-5,4,-1
C=CC#CC[N+]1(CC#Cc2ccccc2)CCOCC1,3,74*,-4,x,-18
CCC(=O)N1CCCCN2[C@@H](CO)[C@@H](c3ccc(C#Cc4cccnc4)cc3)[C@@H]2C1,x,4,x,-8,x
C[C@H]1CN([C@@H](C)CO)C(=O)c2ccccc2-c2ccccc2CO[C@H]1CN(C)S(=O)(=O)c1cccc(F)c1,x,14,x,6,3
C[C@H](CO)N1C[C@H](C)[C@H](CN(C)C(=O)CN(C)C)Oc2cc(C3=CCCCC3)ccc2S1(=O)=O,x,33,x,11,6
COc1ccc(Cl)cc1S(=O)(=O)Nc1ccc2c(c1)n(C)c(=O)n2C,58*,-20,-8,14,-7
C/C(=C\c1ccccc1)C(=O)N1CCC=CC1=O,x,-9,x,x,x
CCC(=O)N1CC[C@@H]2[C@@H](CO)Nc3ccc(C#Cc4ccccc4F)cc3[C@@H]21,x,-16,x,x,-7
COc1ccc(/C=N/Nc2cc(C)nc3ccccc23)cc1,-7,91*,-15,97*,9
Cc1nn(Cc2c(Cl)cccc2Cl)c(C)c1NC(=O)c1cc(C(C)C)on1,64*,-3,-5,4,9
O=c1c2ccccc2sn1-c1nccs1,2,1,-12,x,38*
OC[C@@H]1Nc2ccc(C#Cc3ccccc3)cc2[C@@H]2[C@H]1CCN2Cc1nccs1,x,59*,x,x,8
N#Cc1cccc2c1-c1ccccc1/C2=N/NC(N)=O,25,x,x,85*,x
CC(C)c1cccc(-c2ccc3c(c2)S(=O)(=O)c2cccc(C(=O)NCc4ccccc4)c2C3=O)c1,92*,-11,-10,-11,-21
CC(=O)c1ccc(C(=O)N(CCN(C)C)c2nc3c(Cl)cccc3s2)cc1,2,29,8,28,-2
O=C(C[C@@H]1CC[C@H]2[C@@H](COC[C@@H](O)CN2Cc2ccccc2F)O1)NCc1ccccc1F,x,15,x,-5,1
O=C(C[n+]1ccc(CCSc2ccc(F)cc2)cc1)c1ccccc1,-1,x,x,87*,x
SMILES,Glyco luc inh,RAD52 anneal inh,CaV13 FRET inh,RAD54 inh,FN deposit inh
CCN(CC)c1ccc2cc(C#N)c(=O)oc2c1,4,-28,+,x,3
COc1ccc2c3c(n(C)c2c1)[C@H](CO)NCC31CN(Cc2ccc(-c3ccccn3)cc2)C1,x,89*,x,x,-4
Fc1cccc(CN2C[C@@H]3N[C@H](C2)C3c2ccc(-c3cncnc3)cc2)c1 (stereo partly drawn),x,22,x,x,4
COc1ccc(C2CC(c3ccccc3)=NN2c2ccc(C(N)=O)cc2)cc1 (stereo not drawn),0,-64,83*,7,2
Cc1ccccc1S(=O)(=O)NCC[C@H]1CC[C@H](NC(=O)C2CCC2)[C@H](CO)O1,x,x,x,-8,x
Cc1ccc(S(=O)(=O)Nc2cc(-c3nn(C)c(=O)c4ccccc34)ccc2N2CCOCC2)cc1,45*,2,-8,-2,x
C[C@@H]1CCCCO[C@H](CN(C)Cc2ccc3c(c2)OCO3)[C@@H](C)CN([C@@H](C)CO)C(=O)c2cc(NC(=O)Nc3ccc(C(F)(F)F)cc3)ccc2O1,x,61*,x,3,x
CN(C)Cc1cc(C(C)(C)c2cc(CN(C)C)c(O)c(CN(C)C)c2)cc(CN(C)C)c1O,-5,x,-4,102*,1
O=C(COc1ccc2c3c(c(=O)oc2c1)CCC3)NCCCN1CCOCC1,2,-9,-3,2,0
O=S(=O)(c1ccc(F)cc1)N1CCCCN2[C@@H](CO)[C@@H](c3ccc(-c4ccccc4F)cc3)[C@@H]2C1,x,60*,x,2,x
COc1ccccc1N1CCN(CC(=O)c2ccc(F)cc2)CC1,3,-10,-19,2,-12
CN(C)CCN(C(=O)c1ccc2c(c1)OCCO2)c1nc2cc3c(cc2s1)OCO3,-5,0,x,34,x
C[C@@H]1CCCCO[C@H](CN(C)Cc2ccc(C(=O)O)cc2)[C@H](C)CN([C@@H](C)CO)C(=O)c2cc(NC(=O)c3ccncc3)ccc2O1,x,101*,x,5,x
CN(C)S(=O)(=O)c1ccc(N2CCCC2)c(C(=O)Nc2nc3c(ccc4ccccc43)s2)c1,-3,x,-11,-4,12
CC(C)N1CCc2c(sc(NC(=O)c3cc(-c4cccs4)nc4ccccc34)c2C(N)=O)C1,-5,x,x,78*,x
O=c1oc2c(CN3CCCCC3)c(O)ccc2cc1-c1nc2ccccc2[nH]1,1,-32,35*,-23,x
O=c1[nH]cccc1-c1nc2ccccc2[nH]1,2,-9,-3,-16,3
CC1=CC(C)[C@H](/C=N/n2c(=O)[nH]c3c([nH]c4ccc(Br)cc43)c2=O)C(C)C1 (stereo partly drawn),37*,-27,2,-7,-5
COc1ccc(NC(=O)/C(Cl)=C(/Cl)S(=O)Cc2ccc(Cl)cc2)cn1 (stereo not drawn),-22,-24,-6,x,55*
